From ChEMBL document CHEMBL3596114, “SAR refinement of antileishmanial N(2),N(4)-disubstituted quinazoline-2,4-diamines” (Bioorg Med Chem, 2015)

Key:
[1] = Cytotoxicity against mouse J774A.1 cells assessed as inhibition of cell viability after 72 hrs by MTT assay; format: cell-based; settings: J774.A1, 72 h
Procedure, shortened: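 J774A.1 murine macrophages were grown in RPMI with 10% FBS and penicillin/streptomycin at 37 °C, 5% CO2, and plated at 5 × 10^3 cells/well with serial compound dilutions for 72 h. MTT was added for 2 h, then cells were lysed with 10% SDS in 50% DMF for 3–5 h and read at 570 nm. EC50 came from a four-parameter fit, at least three independent experiments, podophyllotoxin control.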

[2] = Selectivity index, ratio of EC50 for mouse J774A.1 cells to EC50 for of beta-lactamase expressing Leishmania donovani MHOM/ET/67/L82 infected in CD-1 mouse peritoneal macrophages
Leishmania donovani [3] = assay: Antileishmanial activity against […] forms of beta-lactamase expressing Leishmania donovani MHOM/ET/67/L82 infected in CD-1 mouse peritoneal macrophages assessed as inhibition of beta-lactamase activity after 3 days by spectrophotometer assay; format: functional, organism-based; settings: MHOM/ET/67/L82, 72 h
Procedure, shortened: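 Intracellular L. donovani assay in macrophages run by an earlier method, with amphotericin B as the control drug. EC50 is the mean ± standard deviation of at least three independent experiments. Where a mean could not be obtained, the value comes from at least two determinations.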

Mus musculus [4] = assay: Toxicity in BALB/c mouse assessed as induction of adverse events at 30 mg/kg/day, ip administered for 5 days; format: organism-based; settings: in vivo, 120 h
Procedure, shortened: (§1)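 Female BALB/c mice were dosed ip daily for 5 days at 10 or 30 mg/kg/day and observed for adverse effects.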

Liver [5] = assay: Cmax in Swiss-Webster mouse liver at 10 mg/kg, ip after 4 hrs by UPLC-MS/MS analysis; format: ADME, organism-based; parameters: dose 10 mg/kg, route intraperitoneal; settings: in vivo
Procedure, shortened: (§2)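 Male Swiss Webster mice got a single 10 mg/kg ip dose in DMSO/PEG400/ethanol/water vehicle. Liver and spleen were excised at 4 and 12 h, rinsed, frozen and homogenized in water (liver 3-fold, spleen 4-fold dilution). Tissue concentrations were measured by UPLC-MS/MS (calibration 0.025–25 μM), triplicate determinations.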

[6] = Cmax in Swiss-Webster mouse spleen at 10 mg/kg, ip after 12 hrs by UPLC-MS/MS analysis; format: ADME, organism-based; parameters: dose 10 mg/kg, route intraperitoneal; settings: read-out: Cmax; procedure, shortened: as §2
Spleen = assay: Cmax in Swiss-Webster mouse spleen at 10 mg/kg, ip after 4 hrs by UPLC-MS/MS analysis; format: ADME, organism-based; parameters: dose 10 mg/kg, route intraperitoneal; settings: in vivo; procedure, shortened: as §2
[7] = Cmax in Swiss-Webster mouse liver at 10 mg/kg, ip after 12 hrs by UPLC-MS/MS analysis; format: ADME, organism-based; parameters: dose 10 mg/kg, route intraperitoneal; settings: read-out: Cmax; procedure, shortened: as §2
[8] = AUC in Swiss-Webster mouse plasma at 10 mg/kg, ip by UPLC-MS/MS analysis; format: ADME, organism-based
Procedure, shortened: (§3)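 Male Swiss Webster mice (20–25 g) got a single ip dose of 10 mg/kg in DMSO/PEG400/ethanol/water (0.5:5:1:3.5, v/v). Blood was drawn at 0.25–12 h, n = 3 per time point, and plasma was extracted with methanol-water plus internal standard. Samples were run by UPLC-MS/MS in SRM positive mode (calibration 0.025–25 μM). AUC, Cmax, Tmax, terminal t1/2 and Vz/F came from noncompartmental analysis.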

Leishmania donovani [9] = assay: Antileishmanial activity against Leishmania donovani infected in visceral leishmaniasis BALB/c mouse model assessed as reduction of liver parasitemia at 10 mg/kg/day, ip administered for 5 days; format: functional; settings: 120 h
Procedure, shortened: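 Acute murine visceral leishmaniasis model in female BALB/c mice (6–8 weeks). […] Liver parasitemia was expressed as % inhibition versus infected controls.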

Liver [10] = assay: Half-life in mouse liver microsomes by UPLC analysis; format: ADME
Procedure, shortened: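 Pooled mouse liver microsomes with NADPH were incubated and the parent compound quantified by UPLC-MS/MS. Half-life was obtained by fitting one-phase exponential decay to percent substrate remaining versus time.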

Mus musculus [11] = assay: Toxicity in BALB/c mouse assessed as induction of adverse events at 10 mg/kg/day, ip administered for 5 days; format: organism-based; settings: in vivo, 120 h; procedure, shortened: as §1
[12] = Tmax in Swiss-Webster mouse plasma at 10 mg/kg, ip by UPLC-MS/MS analysis; format: ADME, organism-based; procedure, shortened: as §3
[13] = Half-life in Swiss-Webster mouse plasma at 10 mg/kg, ip by UPLC-MS/MS analysis; format: ADME, organism-based; procedure, shortened: as §3
[14] = Apparent volume of distribution in Swiss-Webster mouse plasma at 10 mg/kg, ip by UPLC-MS/MS analysis; format: ADME, organism-based; settings: read-out: Vz/F; procedure, shortened: as §3
Plasma = assay: Cmax in Swiss-Webster mouse plasma at 10 mg/kg, ip by UPLC-MS/MS analysis; format: ADME, organism-based; parameters: dose 10 mg/kg, route intraperitoneal; settings: in vivo; procedure, shortened: as §3

c1ccc(CNc2nc(NCc3ccccc3)c3ccccc3n2)cc1
EC50 [1]: 5.5 µM

Cc1ccc(CNc2nc(NCc3ccc(C)cc3)c3ccccc3n2)cc1
EC50 [1]: 2.9 µM
selectivity ratio [2]: 2.6
EC50 (Leishmania donovani [3]): 1.1 µM

COc1ccc(CNc2nc(NCc3ccc(OC)cc3)c3ccccc3n2)cc1
EC50 [1]: 2.2 µM
selectivity ratio [2]: 0.37
EC50 (Leishmania donovani [3]): 6 µM

CNc1nc(NCc2ccco2)c2ccccc2n1
EC50 (Leishmania donovani [3]): > 25 µM

CC(C)Nc1nc(NCc2ccco2)c2ccccc2n1
EC50 [1]: 17 µM

c1coc(CNc2nc(NC3CCC3)nc3ccccc23)c1
EC50 (Leishmania donovani [3]): > 25 µM

c1coc(CNc2nc(NC3CCCC3)nc3ccccc23)c1
EC50 (Leishmania donovani [3]): > 25 µM

c1coc(CNc2nc(NC3CCCCC3)nc3ccccc23)c1
EC50 [1]: 5.3 µM
selectivity ratio [2]: 1.3
EC50 (Leishmania donovani [3]): 4 µM

CNc1nc(NCc2ccco2)nc2ccccc12
EC50 (Leishmania donovani [3]): 20 µM

CC(C)Nc1nc(NCc2ccco2)nc2ccccc12
EC50 [1]: 8.3 µM
selectivity ratio [2]: 0.75
EC50 (Leishmania donovani [3]): 11 µM

CNc1nc(NC)c2ccccc2n1
EC50 [1]: > 133 µM
selectivity ratio [2]: > 17.5
EC50 (Leishmania donovani [3]): 7.6 µM

CNc1nc(NC(C)C)nc2ccccc12
EC50 (Leishmania donovani [3]): > 25 µM

CNc1nc(NCCO)nc2ccccc12
EC50 (Leishmania donovani [3]): > 25 µM

CNc1nc(NC2CCCC2)nc2ccccc12
EC50 [1]: 39 µM
selectivity ratio [2]: 8.9
EC50 (Leishmania donovani [3]): 4.4 µM

CCNc1nc(NC(C)C)nc2ccccc12
EC50 [1]: > 30 µM
selectivity ratio [2]: > 4.8
EC50 (Leishmania donovani [3]): 6.3 µM

CC(C)Nc1nc(NC(C)C)c2ccccc2n1
EC50 [1]: > 30 µM
selectivity ratio [2]: > 13
EC50 (Leishmania donovani [3]): 2.3 µM

CC(C)Nc1nc(NC2CC2)nc2ccccc12
EC50 [1]: > 40 µM
selectivity ratio [2]: > 5
EC50 (Leishmania donovani [3]): 8 µM

CC(C)Nc1nc(NC2CC2)c2ccccc2n1
EC50 [1]: 31 µM
selectivity ratio [2]: 5.1
EC50 (Leishmania donovani [3]): 6.1 µM

CC(C)Nc1nc(NCC2CCCO2)c2ccccc2n1 (stereo unspecified)
EC50 [1]: 46 µM
selectivity ratio [2]: 5.2
EC50 (Leishmania donovani [3]): 8.9 µM

CC(C)Nc1nc(NCc2ccccc2)nc2ccccc12
Activity (Mus musculus [4]): Toxic
Cmax (Liver [5]): 20.2 µM
concentration at 12 h [6]: 0.18 µM
Cmax (Spleen): 16.5 µM
concentration at 12 h [7]: 0.54 µM
AUC(0-inf) [8]: 7.14 µM·h
EC50 [1]: 7.2 µM
selectivity ratio [2]: 19
inhibition in vivo at 10 mg/kg/day (Leishmania donovani [9]): 23.8%
t1/2 (Liver [10]): 0.7 h
Activity (Mus musculus [11]): Non-toxic
EC50 (Leishmania donovani [3]): 0.38 µM
Tmax [12]: 0.25 h
half-life [13]: 2.1 h
Vd/F [14]: 1.15 L/kg
Cmax (Plasma): 2.15 µM

CC(C)Nc1nc(NCc2ccccc2)c2ccccc2n1
EC50 [1]: 6.7 µM
selectivity ratio [2]: 3.4
EC50 (Leishmania donovani [3]): 2 µM

CC(C)Nc1nc(Nc2ccccc2)c2ccccc2n1
EC50 [1]: 12 µM
selectivity ratio [2]: 6.3
EC50 (Leishmania donovani [3]): 1.9 µM

Clc1ccc(CNc2nc(NCc3ccccc3)c3ccccc3n2)cc1
Activity (Mus musculus [4]): Toxic
Cmax (Liver [5]): 25.3 µM
concentration at 12 h [6]: 11.4 µM
Cmax (Spleen): 26.6 µM
concentration at 12 h [7]: 8.51 µM
AUC(0-inf) [8]: 15.7 µM·h
EC50 [1]: 3.2 µM
selectivity ratio [2]: 5.2
inhibition in vivo at 10 mg/kg/day (Leishmania donovani [9]): 12%
t1/2 (Liver [10]): 1.47 h
Activity (Mus musculus [11]): Non-toxic
EC50 (Leishmania donovani [3]): 0.61 µM
Tmax [12]: 0.5 h
half-life [13]: 9.3 h
Vd/F [14]: 22.3 L/kg
Cmax (Plasma): 1.4 µM

Clc1ccc(CNc2nc(NCc3ccccc3)nc3ccccc23)cc1
EC50 [1]: 4.6 µM
selectivity ratio [2]: 5.6
EC50 (Leishmania donovani [3]): 0.82 µM

Cc1ccc(CNc2nc(NCc3ccccc3)c3ccccc3n2)cc1
EC50 [1]: 4.5 µM
selectivity ratio [2]: 5.1
EC50 (Leishmania donovani [3]): 0.89 µM

Cc1ccc(CNc2nc(NCc3ccccc3)nc3ccccc23)cc1
EC50 [1]: 2.1 µM
selectivity ratio [2]: 5.4
EC50 (Leishmania donovani [3]): 0.39 µM

COc1ccc(CNc2nc(NCc3ccccc3)c3ccccc3n2)cc1
EC50 [1]: 4.1 µM
selectivity ratio [2]: 5.7
EC50 (Leishmania donovani [3]): 0.72 µM

COc1ccc(CNc2nc(NCc3ccccc3)nc3ccccc23)cc1
EC50 [1]: 5.2 µM
selectivity ratio [2]: 2.1
EC50 (Leishmania donovani [3]): 2.5 µM

CNc1nc(NCc2ccccc2)nc2ccccc12
EC50 [1]: 15 µM
selectivity ratio [2]: 100

c1ccc(CNc2nc(OCc3ccccc3)c3ccccc3n2)cc1
EC50 [1]: 3.3 µM
selectivity ratio [2]: 5.1
EC50 (Leishmania donovani [3]): 0.65 µM

c1ccc(CNc2nc(-c3ccccc3)c3ccccc3n2)cc1
EC50 (Leishmania donovani [3]): > 10 µM

Cc1ccccc1-c1nc(NCc2ccccc2)nc2ccccc12
EC50 (Leishmania donovani [3]): > 10 µM

Cc1ccccc1-c1nc(NCc2ccccc2)c2ccccc2n1
EC50 (Leishmania donovani [3]): > 10 µM

CCNc1nc(NC)c2ccccc2n1
EC50 (Leishmania donovani [3]): > 25 µM

C[C@@H]1[C@H](O)[C@@H](C)/C=C/C=C/C=C/C=C/C=C/C=C/C=C/[C@H](O[C@@H]2O[C@H](C)[C@@H](O)[C@H](N)[C@@H]2O)C[C@@H]2O[C@](O)(C[C@@H](O)C[C@@H](O)[C@H](O)CC[C@@H](O)C[C@@H](O)CC(=O)O[C@H]1C)C[C@H](O)[C@H]2C(=O)O [AMPHOTERICIN B]
EC50 (Leishmania donovani [3]): 0.041 µM

CCCCCCCCCCCCCCCCOP(=O)([O-])OCC[N+](C)(C)C [MILTEFOSINE]
inhibition in vivo at 10 mg/kg/day (Leishmania donovani [9]): 93.6%

COc1cc([C@@H]2c3cc4c(cc3[C@H](O)[C@H]3COC(=O)[C@H]23)OCO4)cc(OC)c1OC [PODOFILOX]
EC50 [1]: 0.021 µM
